Assay [1] relates to HT-29. Description: Antiproliferative activity against human HT29 cells at 5 uM after 96 hrs by MTT assay. As to conditions: HT-29, 96 h. It counts as functional, cell-based. The essentials:
(§1)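 MTT viability. Seeded per well at 0.5 × 10^4 (C6), 1 × 10^4 (TE671, A549) or 3 × 10^4 (HT-29, SK-N-AS). Next day exposed to serial dilutions (5–100 µM) in fresh medium with 10% FBS at 37 °C, 5% CO2 for 96 h. MTT (5 mg/mL) for 4 h, formazan dissolved overnight in 10% SDS/0.01 N HCl, A570. Threshold concentration giving antiproliferative effect recorded.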
(Tetrazolium assays rely on reduction of a dye to a coloured formazan, in cell work by metabolically active cells.)

Assay [2] relates to C6. Description: Inhibition of rat glioma C6 cell migration at 5 uM after 24 hrs. The format is functional, cell-based. The essentials:
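Scratch-wound assay. 1 × 10^6 C6 cells were plated per 4-cm dish. Next day the monolayer was scratched with a pipette tip and rinsed twice with PBS. Fresh medium alone or with 5 µM compound for 24 h, then May-Grünwald–Giemsa staining. Cells migrated into the wound were counted on micrographs as mean per field ±SEM over 50 wound areas from four micrographs; Student's t test.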

The subject of assay [3] is A549. The assay can be described thus: Antiproliferative activity against human A549 cells at 10 uM after 96 hrs by MTT assay. It counts as functional, cell-based. Conditions: A549, 96 h. An outline of the steps: as §1
The test system of assay [4] is TE-671. Description: Antiproliferative activity against human TE671 cells at 10 uM after 96 hrs by MTT assay. It counts as functional, cell-based. As to conditions: TE-671, 96 h. The essentials:
as §1

Assay [5] concerns SK-N-AS. The assay can be described thus: Antiproliferative activity against human SK-N-AS cells at 25 uM after 96 hrs by MTT assay. The format is functional, cell-based. An outline of the steps:
as §1

In assay [6] the test system is C6. The assay can be described thus: Antiproliferative activity against rat glioma C6 cells at 25 uM after 96 hrs by MTT assay. The format is functional, cell-based. Conditions: C6, 96 h. An outline of the steps:
as §1

Assay [7] deals with A549. Description: Antiproliferative activity against human A549 cells assessed as decreased cell division after 48 hrs. It counts as functional, cell-based. As to conditions: A549, 48 h. An outline of the steps:
(§2)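 BrdU ELISA. Cells seeded at 2 × 10^4 (A549) or 1 × 10^4 (C6) per well. Next day, fresh medium containing serial dilutions (5–50 µM) was added for 48 h. Cells were then labelled with 10 µM BrdU for 2 h, fixed/denatured 30 min, probed with peroxidase anti-BrdU and developed with TMB. Stopped with 1 M H2SO4, A450. Mean normalized OD ±SEM of 5–8 trials, linear regression.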

The subject of assay [8] is C6. The assay can be described thus: Antiproliferative activity against rat glioma C6 cells assessed as decreased cell division after 48 hrs. It counts as functional, cell-based. Conditions: C6, 48 h. An outline of the steps:
as §2

Assay [9] is filed under the species Rattus norvegicus. The assay can be described thus: Neuroprotective activity against glutamate-induced neurotoxicity in rat cortical neurons. The format is functional. An outline of the steps:
(§3)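 Cortical neurons from E18 Wistar rat fetuses, plated at 5 × 10^5 cells/mL on poly-L-lysine in B-27/Neurobasal medium and grown to 14 days. Insult was glutamate (500 µM) or serum deprivation (Neurobasal without B-27), alone or with 10 or 25 µM compound, for 48 h. MTT read-out as mean normalized OD ±SEM of 4–8 trials.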

The species entered for assay [10] is Rattus norvegicus. The assay can be described thus: Neuroprotective activity against serum deprivation induced neurotoxicity in rat cortical neurons. It counts as functional. An outline of the steps: as §3

Activity calls are given as the source filed them.

Turning to `Oc1ccc(-c2nnc(Nc3ccc(F)cc3)s2)c(O)c1`, the IC50 came to 33.1 µM in assay [1]; 22.8 µM in assay [3]; 26 µM in assay [4]; 54.7 µM in assay [5]; 27.3 µM in assay [6]; 13.7 µM in assay [7]. Moreover, in [8], the IC50 was 23.5 µM. The outcome in [2] was Active. The Activity result in assay [9] and in [10] was “Dose-dependent effect” each time.

By IC50 is commonly meant the point on the concentration scale where inhibition reaches its midpoint.

The values are drawn from ChEMBL document CHEMBL1147901, “Anticancer, neuroprotective activities and computational studies of 2-amino-1,3,4-thiadiazole based compound” (Bioorg Med Chem, 2007).
